Results from ChEMBL document CHEMBL1157043, “An eco-friendly synthesis and antimicrobial activities of dihydro-2H-benzo- and naphtho-1,3-oxazine derivatives” (Eur J Med Chem, 2010).
≈ marks a conversion by molar mass, not a printed value.

What was measured:
Klebsiella pneumoniae = assay: Antimicrobial activity against Klebsiella pneumoniae after 24 hrs; type: functional
Procedure, shortened: (§1)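 NCCLS microdilution in Mueller Hinton broth. Strains were grown 24 h on nutrient agar at 37 °C, suspended at about 1.0–2.0 × 10^7 cells/mL (McFarland-matched) in saline with 0.05% Tween 20, then diluted 100 µL into 10 mL medium. Compounds were taken from a 1 mg/mL DMSO stock as twofold dilutions, top final 50 µg/mL. Incubation was 35 °C in a moist, dark chamber, and MIC was read spectrophotometrically at 24 h.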

Aspergillus fumigatus = assay: Antimicrobial activity against Aspergillus fumigatus after 72 to 96 hrs
Pseudomonas aeruginosa = assay: Antimicrobial activity against Pseudomonas aeruginosa after 24 hrs; type: functional; procedure, shortened: as §1
Candida parapsilosis = assay: Antimicrobial activity against Candida parapsilosis ATCC 22019 after 24 hrs; type: functional; conditions: Lodderomyces parapsilosis, ATCC 22019, 24 h
Procedure, shortened: (§2)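 Broth microdilution per NCCLS guidelines in MOPS-buffered RPMI 1640. Starting inoculum was 1-5 × 10^3 cfu/mL, and plates were incubated at 35 °C. MIC was read spectrophotometrically at 492 nm after 24–48 h for yeasts and 72–96 h for mycelial fungi.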

Sporothrix schenckii = assay: Antimicrobial activity against Sporothrix schenckii after 24 hrs; type: functional; procedure, shortened: as §2
Candida albicans = assay: Antimicrobial activity against Candida albicans after 24 hrs; type: functional; procedure, shortened: as §2
Cryptococcus neoformans = assay: Antimicrobial activity against Cryptococcus neoformans after 24 hrs; type: functional; procedure, shortened: as §2
Staphylococcus aureus = assay: Antimicrobial activity against Staphylococcus aureus after 24 hrs; type: functional; procedure, shortened: as §1
[1] = tested on: Trichophyton mentagrophytes; assay: Antimicrobial activity against Trichophyton mentagrophytes after 72 to 96 hrs
Escherichia coli = assay: Antimicrobial activity against Escherichia coli after 24 hrs; type: functional; procedure, shortened: as §1

Compound	MIC (Klebsiella pneumoniae)	MIC (Aspergillus fumigatus)	MIC (Pseudomonas aeruginosa)	MIC (Candida parapsilosis)	MIC (Sporothrix schenckii)	MIC (Candida albicans)	MIC (Cryptococcus neoformans)	MIC (Staphylococcus aureus)	MIC [1]	MIC (Escherichia coli)
Fc1ccc(N2COc3ccc4ccccc4c3C2)cc1	50 µg/mL (≈ 179 µM)	> 50 µg/mL	50 µg/mL (≈ 179 µM)	> 50 µg/mL	50 µg/mL (≈ 179 µM)	> 50 µg/mL	50 µg/mL (≈ 179 µM)	> 50 µg/mL	25 µg/mL (≈ 89.5 µM)	> 50 µg/mL
CC1(C)S[C@@H]2[C@H](NC(=O)[C@H](N)c3ccccc3)C(=O)N2[C@H]1C(=O)O [AMPICILLIN]	0.39 µg/mL (≈ 1.12 µM)		50 µg/mL (≈ 143 µM)					0.19 µg/mL (≈ 0.544 µM)		50 µg/mL (≈ 143 µM)
Clc1ccc(N2COc3ccc4ccccc4c3C2)c(Cl)c1	> 50 µg/mL	> 50 µg/mL	> 50 µg/mL	> 50 µg/mL	> 50 µg/mL	> 50 µg/mL	> 50 µg/mL	> 50 µg/mL	50 µg/mL (≈ 151 µM)	> 50 µg/mL
Cc1ccc2c(c1)CN(CCN1COc3ccc(C)cc3C1)CO2	> 50 µg/mL	50 µg/mL (≈ 154 µM)	> 50 µg/mL	50 µg/mL (≈ 154 µM)	12.5 µg/mL (≈ 38.5 µM)	50 µg/mL (≈ 154 µM)	50 µg/mL (≈ 154 µM)	> 50 µg/mL	25 µg/mL (≈ 77.1 µM)	> 50 µg/mL
GENTAMICIN	0.78 µg/mL		0.78 µg/mL					0.39 µg/mL		0.78 µg/mL
c1ccc(N2COc3c(ccc4ccccc34)C2)cc1	> 50 µg/mL	> 50 µg/mL	> 50 µg/mL	> 50 µg/mL	> 50 µg/mL	> 50 µg/mL	> 50 µg/mL	> 50 µg/mL	> 50 µg/mL	> 50 µg/mL
c1ccc(CN2COc3ccc4ccccc4c3C2)cc1	> 50 µg/mL	> 50 µg/mL	> 50 µg/mL	> 50 µg/mL	50 µg/mL (≈ 182 µM)	> 50 µg/mL	> 50 µg/mL	> 50 µg/mL	50 µg/mL (≈ 182 µM)	> 50 µg/mL
Brc1ccc(N2COc3ccc4ccccc4c3C2)cc1	> 50 µg/mL	> 50 µg/mL	50 µg/mL (≈ 147 µM)	> 50 µg/mL	50 µg/mL (≈ 147 µM)	> 50 µg/mL	50 µg/mL (≈ 147 µM)	> 50 µg/mL	50 µg/mL (≈ 147 µM)	> 50 µg/mL
Cc1ccc2c(c1)CN(c1ccccc1Cl)CO2	> 50 µg/mL	50 µg/mL (≈ 193 µM)	50 µg/mL (≈ 193 µM)	50 µg/mL (≈ 193 µM)	12.5 µg/mL (≈ 48.1 µM)	50 µg/mL (≈ 193 µM)	25 µg/mL (≈ 96.3 µM)	> 50 µg/mL	12.5 µg/mL (≈ 48.1 µM)	50 µg/mL (≈ 193 µM)
Cc1ccc2c(c1)CN(c1ccccc1)CO2	50 µg/mL (≈ 222 µM)	50 µg/mL (≈ 222 µM)	> 50 µg/mL	50 µg/mL (≈ 222 µM)	12.5 µg/mL (≈ 55.5 µM)	> 50 µg/mL	> 50 µg/mL	50 µg/mL (≈ 222 µM)	25 µg/mL (≈ 111 µM)	25 µg/mL (≈ 111 µM)
c1ccc2c(c1)CN(CCN1COc3ccccc3C1)CO2	> 50 µg/mL	50 µg/mL (≈ 169 µM)	> 50 µg/mL	> 50 µg/mL	25 µg/mL (≈ 84.4 µM)	> 50 µg/mL	50 µg/mL (≈ 169 µM)	> 50 µg/mL	25 µg/mL (≈ 84.4 µM)	> 50 µg/mL
c1ccc(N2COc3ccccc3C2)cc1	> 50 µg/mL	50 µg/mL (≈ 237 µM)	> 50 µg/mL	50 µg/mL (≈ 237 µM)	25 µg/mL (≈ 118 µM)	> 50 µg/mL	> 50 µg/mL	> 50 µg/mL	25 µg/mL (≈ 118 µM)	50 µg/mL (≈ 237 µM)
Clc1cc(Cl)c(N2COc3ccc4ccccc4c3C2)c(Cl)c1	> 50 µg/mL	> 50 µg/mL	> 50 µg/mL	> 50 µg/mL	> 50 µg/mL	> 50 µg/mL	> 50 µg/mL	> 50 µg/mL	50 µg/mL (≈ 137 µM)	> 50 µg/mL
Clc1ccc(N2COc3ccc4ccccc4c3C2)cc1	50 µg/mL (≈ 169 µM)	> 50 µg/mL	50 µg/mL (≈ 169 µM)	> 50 µg/mL	50 µg/mL (≈ 169 µM)	> 50 µg/mL	50 µg/mL (≈ 169 µM)	> 50 µg/mL	25 µg/mL (≈ 84.5 µM)	> 50 µg/mL
CC(=O)N1CCN(c2ccc(OCC3COC(Cn4ccnc4)(c4ccc(Cl)cc4Cl)O3)cc2)CC1 (centres undefined) [KETOCONAZOLE]		2 µg/mL (≈ 3.76 µM)		0.031 µg/mL (≈ 0.0583 µM)	0.031 µg/mL (≈ 0.0583 µM)	0.002 µg/mL (≈ 0.00376 µM)	0.001 µg/mL (≈ 0.00188 µM)		4 µg/mL (≈ 7.53 µM)	
